Reference: the RNAGym collection of RNA variant scans (doi:10.1126/science.aae0568)
This sample holds only a part of the variants without activity.

B1: tRNA (parent)
chain: GUUCCGUUGGCGUAAUGGUAACGCGUCUCCCUCCUAAGGAGAAGACUGCGGGUUCGAGUCCCGUACGGAACG

Variants of: B1
Test: yeast fitness relative to wild type (ratio to wild type); higher = fitter; tRNA-Arg(CCU), competitive growth, 37 C, YPD
Outline: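 Amplicons of the tRNA-Arg(CCU) gene were sequenced, 100-nucleotide paired-end, from the start population and from each end population of a pooled yeast competition. The competition, in six parallel replicates, lasted 24 hours in YPD at 37°C. Fitness relative to wild type was calculated from changes in genotype frequencies. Genotypes had to have ≥ 100 starting reads, and estimates < 0.5 were set to 0.5.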
For GUUCAGUUGGCGAAAUGGUAACGCGUCUCCCCCCAAAGGAGAAGACUGCGGGUUCGAGCCCCGUACGGAUCG [C5A U13A U32C U35A U59C A70U], the yeast fitness was 0.547. In the case of GUUCAGUUGGCGUAAUGGUAACGCGCCUCCCUCCUAAGGACAUGACUGCGGGUUCGGGUCCCGUACGGAACG [C5A U26C G41C A43U A57G], the yeast fitness is reported as ≤ 0.5. In the case of GUUCAGUUGGCGUAAUGGUAACGCGUCGCCCUCCUAAGGAGAAGACUGCGGGUUCGAGUCCCGUAUGGAACG [C5A U28G C66U], the yeast fitness is reported as ≤ 0.5. In the case of GUUCAGUUGGCGCAAUGGUAACGCGUAGCCCUCCUAAGGAGAAGACUGCGGGUUCGAGUCCCGUACUGAACG [C5A U13C C27A U28G G67U], the yeast fitness is reported as ≤ 0.5. For GUUCAGUUGGCGUAAUGGUAACGCGAGUCGCUCCUUACGAGAAGAUUGGGGGUUCGAGUCCCGUUCGGAACG [C5A U26A C27G C30G A36U G38C C46U C49G A65U], the yeast fitness was ≤ 0.5. In the case of GUUCAGUUGGCGCAAUGGUAACGCGUCUUCCUCCUAAGGAGAAGACUGCGGGUUCCAGUCCCGUACGGAACG [C5A U13C C29U G56C], the yeast fitness is reported as ≤ 0.5. For GUUCAGUUGGCGUAAUGGUAACGCGACUCCCUCCUAAGGAGCAGACUGCGGGUUCGAGUCCCGUACGGAACG [C5A U26A A42C], the yeast fitness was ≤ 0.5. Work on GUUCAGUUGGCGUAAUGGUAACGCGUCUCCCGCCUAAGGAGAAGACUGCGGGUUCGAGUCCCGUACGGAACG [C5A U32G] yielded a yeast fitness of 0.584. In the case of GUUCAGUUGGCGUAACGGUACCGCGUCUCCCUUCUAAGGGGAUGACUGCGGGUGCGAGUCCGGUACGGAACG [C5A U16C A21C C33U A40G A43U U54G C62G], the yeast fitness is reported as ≤ 0.5. With GUUCAGUUGGCGUAACGGUAACGCGUCUCACUCCUAAGGAGAAGUCUGCCGGUUCGAGUCCCAUACGGAACG [C5A U16C C30A A45U G50C G63A] the yeast fitness was ≤ 0.5. In the case of GUUCAGUUGGCGUAAUGGUAACGCGUCUCCCUCCGAAGGAGCAGACUGCGGGUUCGAGUCCCGUACGGCACG [C5A U35G A42C A69C], the yeast fitness is reported as 0.588. With GUUCAGUUGGCGUAAUGGUAACGCGUCACCUUCCUAAGGAGAAGACUGCGCGUUCGAGUCCCGUACGGAACG [C5A U28A C31U G51C] the yeast fitness was ≤ 0.5. In the case of GUUCAGUUGGCGGAAUGGUAACGGGUCUCCAUCCUAAGGAGAAGACUGCGGGUUCGAGUCCUGUAUGGAACG [C5A U13G C24G C31A C62U C66U], the yeast fitness is reported as ≤ 0.5. With GUUCAGUUGGCGUAAUGGUAACGCGUCUCCCUCCGAAGGAGAAGACUGCGGGUUCGAGUUCGGUACGGAGCG [C5A U35G C60U C62G A70G] the yeast fitness was ≤ 0.5. In the case of GUUCAGUUGGCGUAAUGGAAACGCGUCUCCCUCCUAACGAGAAGACUGCGGGUUCGAGUCCCGUACGGAACG [C5A U19A G38C], the yeast fitness is reported as ≤ 0.5. With GUUCAGUUGGCGUAAGGGUAACGCGUUUUCCUCCUUAGGAAAAGACUGUGGGUUCGAGUCCCGUAUGGAACG [C5A U16G C27U C29U A36U G41A C49U C66U] the yeast fitness was ≤ 0.5. For GUUCAGUUGGCGGAAUGGUAACGCGUCUCCCACCUAAGGAGUAGACUGCGGAUACGAGUCCCGUACGGCACG [C5A U13G U32A A42U G52A U54A A69C], the yeast fitness was ≤ 0.5. In the case of GUUCAGUUGGCGUAAAGGUAACGCGUCUCCCUCCUAAGGAGAGGACUGCGGGUUCGAGACACGUACGGAACG [C5A U16A A43G U59A C61A], the yeast fitness is reported as ≤ 0.5. For GUUCGGUUGGCGUCAUGGUAACGCGUCUACGUCCUAAGGAGAAGACUGCGGGUUCGAGUCCCGUCCGGAACG [C5G A14C C29A C31G A65C], the yeast fitness was ≤ 0.5. For GUUCAGUUGGCGUAAUGGUAACGCGUCUCCCUCCGAAGGAGAAGACCGCGGGUUCGAGUCGCGUACGGAACG [C5A U35G U47C C61G], the yeast fitness was ≤ 0.5. GUUCAGUUGGCGUAAUGGUAACGCGCUUCCCUCCUAAGGAGAAGACUGCGGGUUCGAGUCCCGUACGGAACG [C5A U26C C27U] showed a yeast fitness of 0.687. In the case of GUUCGGUUGGCGUCAUGGUGACGCGUCUACGUCCUAAGGAGAAGACUGCGGGUACGAGUCCCGUACGGAACG [C5G A14C A20G C29A C31G U54A], the yeast fitness is reported as ≤ 0.5. In the case of GUUCAGUUGGCGCAAUGAUAACGCGUCUCCGUCCUAAGGAGAAGAUUGCGGGUUCGAGUCCCGUACGGAACG [C5A U13C G18A C31G C46U], the yeast fitness is reported as ≤ 0.5. In the case of GUUCAGUUGGCGUAAUGGUAACGCGUCUCCCUCCUAAGGAGAAGACUGCGGGGUCGAGUACCGUACGGAACG [C5A U53G C60A], the yeast fitness is reported as ≤ 0.5. GUUCAGUUGGCGUAAUGGUAACGCGUCUCCCUCCUAAGGAGAAGACUGCGGGUUCGAGGCCCGUACGGAACG [C5A U59G] showed a yeast fitness of 0.746. Work on GUUCAGUUGGCGUAAUGGUAACGCGUCUCCCUCCUAAGGAGAAGACUGCGGGUUCGAGCCCCGUACGGAACG [C5A U59C] yielded a yeast fitness of 0.807. Variant GUUCAGUUGGCGUAAAGGUAAGGCGUCUCCCUCCUAUGGAGAAGACUGCGGGUUCGAGUCCCGUACGGAACG [C5A U16A C22G A37U] has a yeast fitness of 0.717. With GUUCGGUUGGCGUCAUGAUAACGCGUCUCCCUCCUAAGGAGAGGCUUGCGGGUUCGGGUCCCGUACGGAACG [C5G A14C G18A A43G A45C C46U A57G] the yeast fitness was ≤ 0.5. For GUUCAGUUGGCGUAAUGGUAACGCGUCGCGCUCCUAAGGCGUAGACUGCGGGUUCGAGUCCCGUACGGAACG [C5A U28G C30G A40C A42U], the yeast fitness was ≤ 0.5. For GUUCAGUUGGCGUAAUGGUAACGCGGCUCCCUCCUAAGGAGAAGACUGCGGGUUCGAGUGUCGUACGGAACG [C5A U26G C60G C61U], the yeast fitness was ≤ 0.5. With GUUCAGUUGGCGUAAAGGUAACGCGUCUCCCUCCUAAGAAGAAGGCUGCAGGUUCGAGUCCCGUACGGAACG [C5A U16A G39A A45G G50A] the yeast fitness was ≤ 0.5. With GUUCAGUUGGCGUAACGGUAAUGCGUCUCCCUCCUAAGGAGAAGACUGCGGGUUCGAGUCCCGUACGGAACG [C5A U16C C22U] the yeast fitness was 0.612. For GUUCAGUUGGCGUAAUGGUAACGCGUCUCCCUCCCAAGGAGAAAACUCCGGGUUGGAGUCCCGUACGGAACG [C5A U35C G44A G48C C55G], the yeast fitness was ≤ 0.5. With GUUCAGUUGGCGUAAUGGUAACGCGUCUCCCUCCCAAGGAGAAAACUCCGGGUUAGAGUCCCGUACGGAACG [C5A U35C G44A G48C C55A] the yeast fitness was ≤ 0.5. Work on GUUCAGUUGGCGUAAUGGGAACGCGUCUCCGUCCUAAGGAGAAGACUGCGGGAUCGAGUCCCGUACGGAACG [C5A U19G C31G U53A] yielded a yeast fitness of 0.775. For GUUCAGUUGGCGUAAUGGUAACGCGUCUCCCGCCUAAGGAGAAGACUGCGGGUUUGAGUCCCGUACGGAACG [C5A U32G C55U], the yeast fitness was ≤ 0.5. In the case of GUUCAGUUGGCGUAAUGGUAACGCGUCUCCCUCCUAAGGAGAAGACUGCGGGUUCGAGACCCGUAAGGAACG [C5A U59A C66A], the yeast fitness is reported as ≤ 0.5. With GUUCGGUUGGCGUCAUGAUAACGCGUCUCCCUCCUAAGGAGAGGCUUGCGGGUUCGAGUCCCGUACGGAACG [C5G A14C G18A A43G A45C C46U] the yeast fitness was 0.579.
